The nature of assay [1]: HUVEC growth inhibition – cell-based, human, primary screen (AID 575;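 active = viability at or below 30% in both replicate assays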;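 note: 100% = median of untreated cell wells with 0.1% DMSO on each plate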). To be noted: HUVEC proliferation, CellTiter-Glo luminescence, 72 h; at 10 µM; stronger effect = lower value. In short, it runs like this: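 Test system: HUVEC primary cells. Quantity: 1250 endothelial cells in each well. Dosing: single-point 10 µM, DMSO 0.1% final. Incubation: 72 h treatment at 37 °C. Measured by: CTG luminescence. Control set: DMSO cell controls and MePR drug controls. Plate: collagen-coated 384-well format.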

Assay [2] is described as follows: H69AR cell proliferation blockers – human, duplicate replicates, primary screen (AID 580;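 active = viability at or under a set limit in both replicates, limit being median viability minus 3 SD, cut at about 48% in these data, passing the limit was not always enough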;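 note: 100% = mean luminescence of untreated wells and 0% = no signal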). To be noted: H69AR lung tumor cells viability, ATP luminescence, 72 h; at 10 µM; stronger effect = lower value.
Assay [3] can be described thus: MRP1 drug-resistance reversers in H69AR cells – cell-based, doxorubicin co-treatment, pilot screen (AID 601). The note with it: CellTiter-Glo, 72 h, at 10 µM; for differential viability (reversal): stronger effect = higher value.
Assay [4] is described as follows: yeast transport mutant growth inhibition pilot in 384-well plates, post-Golgi transport modulator project (AID 636; in the data active = inhibition above about 31%). To be noted: absorbance 615 nm, about 18 h, stronger effect = higher value.
The nature of assay [5]: growth suppression of yeast trafficking mutant, preliminary HTS, modulators of trafficking downstream of Golgi apparatus project, 1536-format plate, OD 615 nm (AID 637; in the data active = inhibition above about 30%). The note with it: yeast transport mutant growth, absorbance 615 nm, 18 h; stronger effect = higher value.
Where [6] appears, read: H69AR cells + 2 uM doxorubicin, measured here: viability with 2 uM doxorubicin, stronger effect = lower value.
Setting [7] is: H69AR cells, compound alone cytotoxicity.

Activity calls are given as the source filed them.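 Rule for the calls, unless noted: active = viability loss from added drug above about 55%, and viability with drug at most 40%, in both replicates (limit read from the data, passing the limit was not always enough); inconclusive = both conditions met in only one replicate; inactive = neither replicate meets both conditions.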

On to `O=S(=O)(NCCc1ccncc1)c1cc(Br)ccc1F`, for which the viability was 97.5% (inactive) in assay [1], 98.2% (inactive) in assay [2], 84.8% in assay [3] (setting [6]) and 98.2% in assay [3] (setting [7]). Besides, the differential viability (reversal) in assay [3] (H69AR cells + 2 uM doxorubicin) is 13.4% (inactive). Further, the inhibition in assay [4] is -3.9% (inactive); in assay [5] it was 13.5% (inactive).

Take `O=C(CSc1nc(C2CCCCC2)n(-c2ccccc2)n1)NCCN1C(=O)CSC1=O`: the viability is 103% (inactive) in assay [1], 98.8% (inactive) in assay [2], 103% in assay [3] (setting [6]) and 98.8% in assay [3] (setting [7]). The differential viability (reversal) in assay [3] (H69AR cells + 2 uM doxorubicin) is -4.29% (inactive). Also, the inhibition in assay [4] was -5.84% (inactive); in assay [5], 1.27% (inactive).

Take `Cc1nn(CC(O)Cn2c3c(c4ccccc42)CCN(C)C3=O)c(C)c1Br` (stereo unspecified): the viability in assay [1] was 52.8% (inactive); in assay [2], 69.8% (inactive); in assay [3] (setting [6]), 81.9%; in assay [3] (setting [7]), 69.8%. Also, the differential viability (reversal) in assay [3] (H69AR cells + 2 uM doxorubicin) is -12.1% (inactive). The figures for the inhibition in assay [4] and in assay [5] were -4% (inactive) and -2.54% (inactive), respectively.

`Cc1cc(C(=O)Nc2cc(C)n(Cc3ccc(Cl)cc3)n2)no1`: the viability in assay [1] is 102% (inactive); in assay [2] it was 94.5% (inactive); in assay [3] (setting [6]), 92.1%; in assay [3] (setting [7]), 94.5%. Moreover, the differential viability (reversal) in assay [3] (H69AR cells + 2 uM doxorubicin) is 2.41% (inactive). Also, the results for the inhibition in assay [4] and in assay [5] were 1.97% (inactive) and -6.51% (inactive), respectively.

Regarding `COC(=O)c1ccc(CSc2nc3ccccc3c(=O)n2Cc2ccco2)o1`, the viability in assay [1] was 81.2% (inactive); in assay [2], 84.4% (inactive); in assay [3] (setting [6]), 92.3%; in assay [3] (setting [7]) it was 84.4%. In assay [3] (H69AR cells + 2 uM doxorubicin), the differential viability (reversal) was -7.85% (inactive). Moreover, the figures for the inhibition in assay [4] and in assay [5] were -4.94% (inactive) and -1.11% (inactive), respectively.

For the compound `COc1cccc(Nc2c(F)c(F)c(F)c(F)c2C(=O)O)c1`, the viability is 92.2% (inactive) in assay [1], 99.7% (inactive) in assay [2], 90.5% in assay [3] (setting [6]) and 99.7% in assay [3] (setting [7]). Also, the differential viability (reversal) in assay [3] (H69AR cells + 2 uM doxorubicin) is 9.22% (inactive). Also, the inhibition is -5.84% (inactive) in assay [4] and -1.27% (inactive) in assay [5].

On to `CC1=C(C#N)C(c2ccc3ncccc3c2)C(C#N)=C(C)N1`, for which the viability in assay [1] was 86.2% (inactive); in assay [2] it was 97% (inactive); in assay [3] (setting [6]), 98.7%; in assay [3] (setting [7]) it was 97%. In addition, the differential viability (reversal) in assay [3] (H69AR cells + 2 uM doxorubicin) is -1.7% (inactive). Moreover, the inhibition in assay [4] is -4.74% (inactive); in assay [5], 0% (inactive).

Consider `O=C(CN1C(=O)COc2ccccc21)NCCN1CCc2ccccc2C1`, for which the viability in assay [1] is 79.1% (inactive); in assay [2], 92.9% (inactive); in assay [3] (setting [6]), 96.4%; in assay [3] (setting [7]), 92.9%. Also, in assay [3] (H69AR cells + 2 uM doxorubicin), the differential viability (reversal) was -3.52% (inactive). Besides, the results for the inhibition in assay [4] and in assay [5] were -4.68% (inactive) and -1.59% (inactive), respectively.

As to `CCCn1c(=N)n(CCOc2ccc(OC)cc2)c2ccccc21`, the viability was 91.4% (inactive) in assay [1], 69.8% (inactive) in assay [2], 68.5% in assay [3] (setting [6]) and 69.8% in assay [3] (setting [7]). The differential viability (reversal) in assay [3] (H69AR cells + 2 uM doxorubicin) was 1.35% (inactive). For the same compound, the inhibition in assay [4] was -6.05% (inactive); in assay [5] it was 3.49% (inactive).

`N#Cc1cnc(SCC(=O)c2ccccc2)nc1N`: the viability in assay [1] is 95.5% (inactive); in assay [2] it was 93.1% (inactive); in assay [3] (setting [6]) it was 76.9%; in assay [3] (setting [7]), 93.1%. The differential viability (reversal) in assay [3] (H69AR cells + 2 uM doxorubicin) was 16.2% (inactive). In addition, the inhibition in assay [4] is -6.93% (inactive); in assay [5], 7.3% (inactive).

Regarding `O=C(Cc1ccccc1)Nc1nnc(-c2cccs2)s1`, the viability is 96.8% (inactive) in assay [1], 61.1% (inactive) in assay [2], 67.1% in assay [3] (setting [6]) and 61.1% in assay [3] (setting [7]). For the same compound, the differential viability (reversal) in assay [3] (H69AR cells + 2 uM doxorubicin) is -6.04% (inactive). Also, the inhibition in assay [4] is -2.99% (inactive); in assay [5] it was 3.02% (inactive).

For `O=C(CSc1nc2ccccc2o1)N1CCN(c2ccc(Cl)cc2)CC1`, the viability is 92.6% (inactive) in assay [1], 87.4% (inactive) in assay [2], 85.9% in assay [3] (setting [6]) and 87.4% in assay [3] (setting [7]). For the same compound, the differential viability (reversal) in assay [3] (H69AR cells + 2 uM doxorubicin) was 1.47% (inactive). Moreover, the inhibition was -1.56% (inactive) in assay [4] and 6.35% (inactive) in assay [5].

For the compound `CCN(C(=O)c1c(-c2ccccc2)noc1C)c1ccccc1`, the viability in assay [1] was 100% (inactive); in assay [2], 93.8% (inactive); in assay [3] (setting [6]), 84.3%; in assay [3] (setting [7]), 93.8%. Moreover, the differential viability (reversal) in assay [3] (H69AR cells + 2 uM doxorubicin) is 9.52% (inactive). For the same compound, the inhibition in assay [4] was -1.18% (inactive); in assay [5], 14.9% (inactive).

Regarding `CCn1c(=N)n(CC(=O)C23CC4CC(CC(C4)C2)C3)c2ccccc21`, the viability in assay [1] was 4.87% (active); in assay [2], 83.1% (inactive); in assay [3] (setting [6]) it was 83.2%; in assay [3] (setting [7]), 83.1%. In addition, the differential viability (reversal) in assay [3] (H69AR cells + 2 uM doxorubicin) is -0.145% (inactive). The inhibition in assay [4] was -5.27% (inactive); in assay [5], 15.3% (inactive).

As for `O=C(Nc1ccccc1C(=O)N1CCOCC1)c1ccncc1`, the viability in assay [1] was 96.4% (inactive); in assay [2] it was 101% (inactive); in assay [3] (setting [6]), 93.6%; in assay [3] (setting [7]), 101%. Also, in assay [3] (H69AR cells + 2 uM doxorubicin), the differential viability (reversal) is 7.54% (inactive). Further, the results for the inhibition in assay [4] and in assay [5] were -1.43% (inactive) and -2.22% (inactive), respectively.

For `COc1ccccc1C(=O)Nc1c2c(nn1-c1cccc(C)c1C)CS(=O)(=O)C2`, the viability in assay [1] is 49.2% (inactive); in assay [2], 95.2% (inactive); in assay [3] (setting [6]), 72.3%; in assay [3] (setting [7]) it was 95.2%. In assay [3] (H69AR cells + 2 uM doxorubicin), the differential viability (reversal) was 22.9% (inactive). The inhibition in assay [4] was -4.13% (inactive); in assay [5], 1.94% (inactive).

As for `CCC(C)c1ccc(NC(=O)C2CC2)cc1` (stereo unspecified), the viability is 88.6% (inactive) in assay [1], 90.3% (inactive) in assay [2], 80.9% in assay [3] (setting [6]) and 90.3% in assay [3] (setting [7]). Besides, the differential viability (reversal) in assay [3] (H69AR cells + 2 uM doxorubicin) is 9.41% (inactive). For the same compound, the inhibition in assay [4] was -1.82% (inactive); in assay [5] it was 2.06% (inactive).

In the case of `CC(=O)Nc1cccc(NC(=O)CSc2nnnn2C(C)C)c1`, the viability is 97.5% (inactive) in assay [1], 99.2% (inactive) in assay [2], 84.5% in assay [3] (setting [6]) and 99.2% in assay [3] (setting [7]). Also, in assay [3] (H69AR cells + 2 uM doxorubicin), the differential viability (reversal) was 14.7% (inactive). For the same compound, the values for the inhibition in assay [4] and in assay [5] were -8.03% (inactive) and 4.13% (inactive), respectively.

The record behind these values is PubChem BioAssay.
